≈ marks a conversion by molar mass, not a printed value. Calls of active or inactive are those of the source. No cut-off for these calls is given here.
Assays:
[1] = test system: Fusarium solani; experiment: Antifungal activity against Fusarium solani 52628 after 48 hrs by two fold serial dilution method; type: functional; conditions: Fusarium solani, 52628, 48 h
Procedure, shortened: (§1)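 Moulds grown on potato dextrose agar, 30 °C, 4 days; inoculum adjusted to about 5×10^3 CFU/mL. Two-fold serial dilutions in RPMI-1640 broth, 100 to 0.78 μg/mL final, mixed with equal volume of cell suspension; incubated 30 °C, 48 h. MIC = lowest concentration inhibiting growth, judged visually and by OD530.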

[2] = test system: Aspergillus fumigatus; experiment: Antifungal activity against Aspergillus fumigatus TCC MYA3626 after 48 hrs by two fold serial dilution method; type: functional; conditions: TCC MYA3626, 48 h; procedure, shortened: as §1
[3] = test system: Candida albicans; experiment: Fungicidal activity against drug resistant Candida albicans DF2672R at 4 times MIC after 1 hr by time kill assay relative to control; type: functional
Procedure, shortened: (§2)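 Cells at 10^5–10^6 CFU/mL exposed to 1×, 2×, 4× or 8× MIC at 35 °C. Samples taken at 0.5, 1, 2, 4, 8 and 24 h, serially diluted in PBS and plated on SDA. CFU counted after 24 h at 35 °C; biological replicates.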

[4] = test system: Candida albicans; experiment: Synergistic antifungal activity against drug resistant Candida albicans DF2672R after 24 hrs in presence of amphotericin B by checkerboard assay; type: functional
Procedure, shortened: (§3)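 Checkerboard combination of each compound with a second antifungal, following a previously reported procedure. FIC = MIC of A in combination/MIC of A alone + MIC of B in combination/MIC of B alone.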

[5] = test system: Candida albicans; experiment: Induction of membrane permiablization in drug resistant Candida albicans DF2672R at 4 times MIC after 1 to 2 hrs by SYTOX green dye based spectrofluorometric assay; type: functional
Procedure, shortened: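 Overnight cultures washed and resuspended in PBS at OD600 0.2, then loaded with 0.3 μM SYTOX Green in the dark. After the signal stabilised, compound in PBS/DMF was added (final DMF 0.5%; 0.5% DMF as control). Fluorescence (ex 504/em 523 nm) followed continuously for 1–2 h; biological replicates.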

[6] = test system: Candida albicans; experiment: Antifungal activity against Candida albicans DF1976R after 24 hrs by two fold serial dilution method; type: functional
Procedure, shortened: (§4)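 Candida grown on Sabouraud dextrose agar at 35 °C for 24 h, adjusted to ~5×10^3 CFU/mL. Two-fold dilutions from 100 to 0.78 μg/mL in Sabouraud dextrose broth, incubated at 35 °C for 24 h. MIC is the lowest concentration inhibiting growth by eye and by OD600. CLSI-based with minor modifications.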

[7] = test system: Klebsiella pneumoniae; experiment: Antibacterial activity against Klebsiella pneumoniae DM4299 by two fold serial dilution method; type: functional
Procedure, shortened: (§5)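 Broth microdilution (CLSI, minor modifications) in Sabouraud dextrose, Mueller−Hinton or RPMI 1640 broth; two-fold serial dilutions of compound from stock to final 100 to 0.78 μg/mL. MIC taken as lowest concentration giving no visible growth.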

[8] = test system: Candida albicans; experiment: Antifungal activity against drug resistant Candida albicans DF2672R infected C57BL6 mouse cornea at 0.2% administered topically for every 20 mins during the first hour and every 1 hr during the next 6 hrs by serial dilution method; type: functional
Procedure, shortened: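 C57BL6 mice aged 7–8 weeks (19–23 g), immunosuppressed with cyclophosphamide 100 mg/kg ip at 4 days and 1 day before infection and on day 1 after. Left cornea scratched under xylazine/ketamine, then 20 μL of ~5×10^7 CFU/mL yeast in PBS applied. Treatment started 1 day later; PBS served as control; four mice per group. Corneal fungal load counted by serial dilution plating on SDA.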

[9] = Cytotoxicity against human corneal fibroblasts assessed as reduction in cell viability after 4 hrs by LDH assay; type: cell-based; conditions: Corneal fibroblast
Procedure, shortened: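 LDH release assay on human corneal fibroblasts seeded at 10000 cells per well, exposed to a range of compound concentrations up to 100 μM. 1% Triton X-100 served as positive control and 0.5% DMSO as negative control; biological replicates.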

[10] = test system: Candida albicans; experiment: Fungicidal activity against drug resistant Candida albicans DF2672R at 1 time MIC after 1 hr by time kill assay relative to control; type: functional; procedure, shortened: as §2
[11] = test system: Lipid bilayer; experiment: Induction of membrane permiablization in calcein loaded DOPC/DOPE/PI large unilamellar vesicles assessed as calcein leakage at 1:8 compound to lipid ratio after 1 to 2 hrs by […] fluorescence assay relative to control
Procedure, shortened: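 LUVs (DOPC/DOPE/PI 2:1:1 with 15 wt % ergosterol, about 100 nm) made by film hydration and extrusion, loaded with 80 mM calcein in HEPES buffer pH 7.4. Free dye removed by G-50 column. Compound added in 0.5% DMF at 50 μM final phospholipid. Emission read at 520 nm (excitation 490 nm); leakage normalized to 1% Triton X-100.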

[12] = test system: Candida albicans; experiment: Fungicidal activity against drug resistant Candida albicans DF2672R at 1 time MIC after 24 hrs by time kill assay; type: functional; procedure, shortened: as §2
[13] = test system: Staphylococcus aureus; experiment: Antibacterial activity against methicillin resistant Staphylococcus aureus DM9808R by two fold serial dilution method; type: functional
Procedure, shortened: (§6)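 Broth microdilution per CLSI guidelines with minor modifications, run in Mueller−Hinton broth; MIC is the lowest concentration giving no visible growth.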

[14] = test system: Candida albicans; experiment: Potency index, ratio of natamycin concentration to compound concentration for antifungal activity against drug resistant Candida albicans DF2672R infected C57BL6 mouse; type: functional
[15] = test system: Staphylococcus aureus; experiment: Antibacterial activity against methicillin resistant Staphylococcus aureus DM21455 by two fold serial dilution method; type: functional; procedure, shortened: as §6
[16] = test system: Candida albicans; experiment: Antifungal activity against drug resistant Candida albicans DF2672R measured after 27 passages by two fold serial dilution method; type: functional
Procedure, shortened: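 Serial passage: cells from duplicate tubes at 0.5× MIC adjusted to ~5×10^3 CFU/mL and used as the inoculum for the next broth microdilution MIC, 24 h at 35 °C. Repeated for 27–30 passages, with biological replicates.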

[17] = test system: Candida albicans; experiment: Antifungal activity against Candida albicans ATCC 10231 after 24 hrs by two fold serial dilution method; type: functional; conditions: ATCC 10231, 24 h; procedure, shortened: as §4
[18] = test system: Candida albicans; experiment: Synergistic antifungal activity against drug resistant Candida albicans DF2672R after 24 hrs in presence of posaconazole by checkerboard assay; type: functional; procedure, shortened: as §3
[19] = test system: Candida albicans; experiment: Synergistic antifungal activity against drug resistant Candida albicans DF2672R after 24 hrs in presence of miconazole by checkerboard assay; type: functional; procedure, shortened: as §3
[20] = test system: Candida albicans; experiment: Antifungal activity against drug resistant Candida albicans DF2672R after 24 hrs by two fold serial dilution method; type: functional; procedure, shortened: as §4
[21] = test system: Candida albicans; experiment: Antifungal activity against Candida albicans ATCC11651 after 24 hrs by two fold serial dilution method; type: functional; conditions: ATCC11651, 24 h; procedure, shortened: as §4
[22] = test system: Candida albicans; experiment: Antifungal activity against Candida albicans ATCC24433 after 24 hrs by two fold serial dilution method; type: functional; conditions: ATCC24433, 24 h; procedure, shortened: as §4
[23] = test system: Aspergillus brasiliensis; experiment: Antifungal activity against Aspergillus brasiliensis TCC16404 after 48 hrs by two fold serial dilution method; type: functional; conditions: TCC16404, 48 h; procedure, shortened: as §1
[24] = test system: Fusarium oxysporum; experiment: Antifungal activity against Fusarium oxysporum MYA3461 after 48 hrs by two fold serial dilution method; type: functional; conditions: MYA3461, 48 h; procedure, shortened: as §1
[25] = test system: Candida albicans; experiment: Synergistic antifungal activity against drug resistant Candida albicans DF2672R after 24 hrs in presence of itraconazole by checkerboard assay; type: functional; procedure, shortened: as §3
[26] = test system: Bacillus cereus; experiment: Antibacterial activity against Bacillus cereus ATCC11778 by two fold serial dilution method; type: functional; procedure, shortened: as §5
[27] = test system: Fusarium solani; experiment: Antifungal activity against Fusarium solani 62877 after 48 hrs by two fold serial dilution method; type: functional; conditions: Fusarium solani, 62877, 48 h; procedure, shortened: as §1

Compound COc1c(OCC(O)CNC(=N)N)cc2oc3cc(OCC(O)CNC(=N)N)c(CC=C(C)C)c(O)c3c(=O)c2c1CC=C(C)C (configuration not stated) has an MIC [1] of 3.13 µg/mL (≈ 4.88 µM), an MIC [2] of 6.25 µg/mL (≈ 9.75 µM) and an Activity [3] of 99.9%. For the same compound, the “fractional inhibitory concentration index (FICI)” value [4] was 1.28, the Activity [5] was “Active” and the MIC [6] was 0.78 µg/mL (≈ 1.22 µM). The MIC [7] was 25 to 50 µg/mL (≈ 39 to 78 µM), the Activity [8] was 92.8% and the IC50 [9] was greater than 100 µM. For the same compound, the Activity [10] was 91%, the Activity [11] was 43.8% and the Activity [12] was “Active”. For the same compound, the MIC [13] was 1.56 to 3.13 µg/mL (≈ 2.43 to 4.88 µM), the Ratio [14] was 25 and the MIC [15] was 1.56 to 3.13 µg/mL (≈ 2.43 to 4.88 µM). For the same compound, the Activity [16] was “Active”, the MIC [17] was 0.78 µg/mL (≈ 1.22 µM) and the “fractional inhibitory concentration index (FICI)” value [18] was 1.06. The “fractional inhibitory concentration index (FICI)” value [19] was 0.88, the MIC [20] was 0.78 µg/mL (≈ 1.22 µM) and the MIC [21] was 0.78 µg/mL (≈ 1.22 µM). The MIC [22] was 0.78 µg/mL (≈ 1.22 µM), the MIC [23] was 3.13 µg/mL (≈ 4.88 µM) and the MIC [24] was 1.56 µg/mL (≈ 2.43 µM). For the same compound, the “fractional inhibitory concentration index (FICI)” value [25] was 1.28, the MIC [26] was 1.56 to 3.13 µg/mL (≈ 2.43 to 4.88 µM) and the MIC [27] was 3.13 µg/mL (≈ 4.88 µM).
